Data on three compounds can be found in ChEMBL document CHEMBL3297702, “Improving photodynamic inactivation of bacteria in dentistry: highly effective and fast killing of oral key pathogens with novel tooth-colored type-II photosensitizers” (J Med Chem, 2014).

Data set [1] deals with Enterococcus faecalis. As to the kind of experiment: Photodynamic inactivation of Enterococcus faecalis ATCC 29212 assessed as reduction of log10 CFU at 5 uM incubated prior to irradiation with 150 j/cm'2 for 120 secs measured after 24 hrs by agar plating method (reference value: <1 no unit). The data set is classed as functional. The method, boiled down: (§1)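 E. faecalis ATCC 29212, aerobic overnight BHI culture at 37 °C, was harvested at stationary phase and suspended in PBS at 10^7–10^8 bacteria/mL. It was mixed 1:1 with PS to 0–250 µM final, held 10 s, then illuminated (1260 ± 50 mW/cm2) or kept dark. Dilutions were plated on Mueller-Hinton agar, aerobic 37 °C 24 h, CFU counted. Medians of three independent triplicate experiments, referred to untreated controls.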

The subject of data set [2] is Enterococcus faecalis. Nature of the data set: Photodynamic inactivation of Enterococcus faecalis ATCC 29212 assessed as reduction of log10 CFU at 10 uM incubated prior to irradiation with 150 j/cm'2 for 120 secs measured after 24 hrs by agar plating method (reference value: <1 no unit). The data set is classed as functional. An outline of the steps:
as §1

The test system of data set [3] is Enterococcus faecalis. As to the kind of experiment: Photodynamic inactivation of Enterococcus faecalis ATCC 29212 assessed as reduction of log10 CFU at 100 uM incubated prior to irradiation with 25 j/cm'2 for 20 secs measured after 24 hrs by agar plating method (reference value: <1 no unit). The data set is classed as functional. An outline of the steps:
as §1

The nature of data set [4]: Octanol-water partition coefficient, log P of the compound at 1 x 10^-4 mol at room temperature after 10 mins by UV/vis spectroscopic analysis. The data set is classed as physicochemical.
Data set [5] relates to Enterococcus faecalis. As to the kind of experiment: Photodynamic inactivation of Enterococcus faecalis ATCC 29212 assessed as reduction of log10 CFU at 100 uM incubated prior to irradiation with 50 j/cm'2 for 40 secs measured after 24 hrs by agar plating method (reference value: <1 no unit). The data set is classed as functional. An outline of the steps: as §1
Data set [6] concerns Enterococcus faecalis. Nature of the data set: Photodynamic inactivation of Enterococcus faecalis ATCC 29212 assessed as reduction of log10 CFU at 5 uM incubated prior to irradiation with 25 j/cm'2 for 20 secs measured after 24 hrs by agar plating method (reference value: <1 no unit). The data set is classed as functional. An outline of the steps: as §1
In data set [7] the test system is Enterococcus faecalis. Nature of the data set: Photodynamic inactivation of Enterococcus faecalis ATCC 29212 assessed as reduction of log10 CFU at 100 uM incubated prior to irradiation with 150 j/cm'2 for 120 secs measured after 24 hrs by agar plating method (reference value: <1 no unit). The data set is classed as functional. An outline of the steps:
as §1

For data set [8], the system named is Streptococcus mutans. As to the kind of experiment: Photodynamic inactivation of Streptococcus mutans ATCC 25175 assessed as reduction of log10 CFU at 1 to 250 uM preincubated for 10 secs followed by irradiation with 25 j/cm'2 for 20 secs measured after 48 hrs by agar plating method. The data set is classed as functional.
Data set [9] has as its system Enterococcus faecalis. As to the kind of experiment: Photodynamic inactivation of Enterococcus faecalis ATCC 29212 assessed as reduction of log10 CFU at 5 uM incubated prior to irradiation with 50 j/cm'2 for 40 secs measured after 24 hrs by agar plating method (reference value: <1 no unit). The data set is classed as functional. The method, boiled down:
as §1

Data set [10] concerns Enterococcus faecalis. Nature of the data set: Photodynamic inactivation of Enterococcus faecalis ATCC 29212 assessed as reduction of log10 CFU at 10 uM incubated prior to irradiation with 25 j/cm'2 for 20 secs measured after 24 hrs by agar plating method (reference value: <1 no unit). The data set is classed as functional. The method, boiled down: as §1
Data set [11] has as its system Enterococcus faecalis. Nature of the data set: Photodynamic inactivation of Enterococcus faecalis ATCC 29212 assessed as reduction of log10 CFU at 10 uM incubated prior to irradiation with 50 j/cm'2 for 40 secs measured after 24 hrs by agar plating method (reference value: <1 no unit). The data set is classed as functional. An outline of the steps: as §1
Data set [12] relates to Enterococcus faecalis. As to the kind of experiment: Photodynamic inactivation of Enterococcus faecalis ATCC 29212 assessed as reduction of log10 CFU at 1 uM incubated prior to irradiation with 50 j/cm'2 for 40 secs measured after 24 hrs by agar plating method (reference value: <1 no unit). The data set is classed as functional. An outline of the steps: as §1
The nature of data set [13]: Induction of singlet oxygen generation measured over 20 mins by luminescence assay. The data set is classed as physicochemical.
Data set [14] relates to Enterococcus faecalis. As to the kind of experiment: Photodynamic inactivation of Enterococcus faecalis ATCC 29212 assessed as reduction of log10 CFU at 1 uM incubated prior to irradiation with 25 j/cm'2 for 20 secs measured after 24 hrs by agar plating method (reference value: <1 no unit). The data set is classed as functional. The method, boiled down:
as §1

The test system of data set [15] is Enterococcus faecalis. Nature of the data set: Photodynamic inactivation of Enterococcus faecalis ATCC 29212 assessed as reduction of log10 CFU at 1 uM incubated prior to irradiation with 150 j/cm'2 for 120 secs measured after 24 hrs by agar plating method (reference value: <1 no unit). The data set is classed as functional. An outline of the steps: as §1
Data set [16] in a line: Photobleaching of the compound irradiated with laser energy at 405 nm for 5 mins. The data set is classed as physicochemical. Further details: dose or concentration left out as unconfirmed.
The subject of data set [17] is Aggregatibacter actinomycetemcomitans. Nature of the data set: Photodynamic inactivation of Aggregatibacter actinomycetemcomitans ATCC 43718 assessed as reduction of log10 CFU at 100 uM incubated prior to irradiation with 150 j/cm'2 for 120 secs measured after 48 hrs by agar plating method relative to control. The data set is classed as functional, Y4. An outline of the steps: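 A. actinomycetemcomitans ATCC 43718 cultured overnight in BHI broth under anaerobic conditions, 37 °C with shaking. Stationary-phase cells were spun down, taken up in PBS to 10^7–10^8/mL, and combined 1:1 with PS (final 0–250 µM) or water. After 10 s they were irradiated at 1260 ± 50 mW/cm2 or kept dark. Serial dilutions went onto BHI agar, incubated anaerobically at 37 °C for 48 h, and CFU were scored. Results are medians from 3 experiments × triplicate versus untreated controls.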

Another data set deals with Actinomyces naeslundii. Nature of the data set: Photodynamic inactivation of Actinomyces naeslundii T14V assessed as reduction of log10 CFU at 100 uM incubated prior to irradiation with 50 j/cm'2 for 40 secs measured after 48 hrs by agar plating method (reference value: <1 no unit). The data set is classed as functional. An outline of the steps:
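A. naeslundii T14V grown overnight at 37 °C, shaken, aerobically in BHI broth. Harvested at stationary phase, resuspended in PBS to 10^7–10^8 bacteria/mL (OD600). Mixed 1:1 with PS (final 0–250 µM) or water, 10 s incubation, then blue photopolymerizer light (1260 ± 50 mW/cm2) or dark. Tenfold dilutions plated on blood agar, aerobic 37 °C 48 h, CFU counted; medians of three independent experiments in triplicate.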

Data set [18] has as its system Streptococcus mutans. As to the kind of experiment: Photodynamic inactivation of Streptococcus mutans ATCC 25175 assessed as reduction of log10 CFU at 1 uM incubated prior to irradiation with 50 j/cm'2 for 40 secs measured after 48 hrs by agar plating method (reference value: <1 no unit). The data set is classed as functional.
Data set [19] relates to Streptococcus mutans. Nature of the data set: Photodynamic inactivation of Streptococcus mutans ATCC 25175 assessed as reduction of log10 CFU at 5 uM incubated prior to irradiation with 150 j/cm'2 for 120 secs measured after 48 hrs by agar plating method (reference value: <1 no unit). The data set is classed as functional.
Data set [20] deals with Streptococcus mutans. As to the kind of experiment: Photodynamic inactivation of Streptococcus mutans ATCC 25175 assessed as reduction of log10 CFU at 10 uM incubated prior to irradiation with 50 j/cm'2 for 40 secs measured after 48 hrs by agar plating method (reference value: <1 no unit). The data set is classed as functional.
For data set [21], the system named is Streptococcus mutans. As to the kind of experiment: Photodynamic inactivation of Streptococcus mutans ATCC 25175 assessed as reduction of log10 CFU at 1 uM incubated prior to irradiation with 25 j/cm'2 for 20 secs measured after 48 hrs by agar plating method (reference value: <1 no unit). The data set is classed as functional.

Molecules are shown by their SMILES. Activity calls are given as the source filed them. The calls are words filed in the database; no cut-off is given here. Where only a bound is given, the exact number is not on record here.

As for `C[N+](C)(C)CC1=Cc2cccc3cccc(c23)C1=O.[Cl-]`, the log10cfu is recorded as above 6 with Enterococcus faecalis [1]; above 6 in the data set on Enterococcus faecalis [2]; above 6 with Enterococcus faecalis [3]; above 6 with Enterococcus faecalis [5]; below 1 with Enterococcus faecalis [6]; above 6 with Enterococcus faecalis [7]. For the same compound, the log10cfu is on record as below 3 in the data set with Enterococcus faecalis [9]; below 1 in the data set with Enterococcus faecalis [10]; below 3 with Enterococcus faecalis [11]; below 1 with Enterococcus faecalis [12]; below 1 in the data set on Enterococcus faecalis [14]; below 3 in the data set on Enterococcus faecalis [15]. For the same compound, the logP (usually the decadic logarithm of the partition coefficient of the neutral form, usually between octanol and water) at 10 min in data set [4] is -1.4. For the same compound, in the data set with Streptococcus mutans [8], the outcome was Active. In data set [13], the outcome was Active. In addition, the Stability result in [16] is given as “Unstable”.
Take `O=C1C(C[n+]2ccccc2)=Cc2cccc3cccc1c23.[Cl-]`: the log10cfu in the data set with Enterococcus faecalis [1] is on record as above 6; in the data set on Enterococcus faecalis [2], above 6; in [17] it was above 6; in the data set with Enterococcus faecalis [3], above 6; in the data set on Enterococcus faecalis [5], above 6; in the data set with Enterococcus faecalis [6] it was below 1. Also, the log10cfu is above 5 with Actinomyces naeslundii; above 6 with Enterococcus faecalis [7]; below 1 with Streptococcus mutans [18]; above 6 with Streptococcus mutans [19]; above 6 in the data set with Streptococcus mutans [20]; below 3 in the data set on Enterococcus faecalis [9]. Besides, the log10cfu in the data set with Enterococcus faecalis [10] was below 3; with Streptococcus mutans [21], below 1; in the data set on Enterococcus faecalis [11], above 6; with Enterococcus faecalis [12], below 1; in the data set with Enterococcus faecalis [14], below 1; with Enterococcus faecalis [15] it was below 3. Further, the logP at 10 min in [4] was -1.3. Besides, the outcome in the data set with Streptococcus mutans [8] was Active. Also, the outcome in [13] was Active. The Stability result in data set [16] was “Unstable”.
On to `C[N+](C)(CCO)CC1=Cc2cccc3cccc(c23)C1=O.[Cl-]`, for which the log10cfu is below 3 in the data set with Enterococcus faecalis [1]; above 6 in the data set on Enterococcus faecalis [2]; above 6 in data set [17]; above 6 in the data set on Enterococcus faecalis [3]; above 6 with Enterococcus faecalis [5]; below 1 with Enterococcus faecalis [6]. The log10cfu in the data set on Actinomyces naeslundii is above 5; in the data set with Enterococcus faecalis [7], above 6; in the data set with Streptococcus mutans [18] it was below 1; in the data set on Streptococcus mutans [19], below 3; in the data set on Streptococcus mutans [20], below 3; in the data set on Enterococcus faecalis [9] it was below 1. Also, the log10cfu in the data set on Enterococcus faecalis [10] is listed as below 3; with Streptococcus mutans [21], below 1; in the data set on Enterococcus faecalis [11] it was below 3; in the data set on Enterococcus faecalis [12], below 1; with Enterococcus faecalis [14] it was below 1; in the data set on Enterococcus faecalis [15], below 1. The compound further came in with a logP at 10 min in [4] of -1.3. Also, the result in data set [13] was Active. The Stability entry in [16] is listed as “Unstable”.
